Calls of active or inactive are those of the source.
Key:
[1] = target: T1, Thermolysin (Bacillus thermoproteolyticus) (UniProt P00800); assay: Binding affinity to Bacillus thermoproteolyticus thermolysin using HEPES buffer by ITC
T1 sequence (whole entry): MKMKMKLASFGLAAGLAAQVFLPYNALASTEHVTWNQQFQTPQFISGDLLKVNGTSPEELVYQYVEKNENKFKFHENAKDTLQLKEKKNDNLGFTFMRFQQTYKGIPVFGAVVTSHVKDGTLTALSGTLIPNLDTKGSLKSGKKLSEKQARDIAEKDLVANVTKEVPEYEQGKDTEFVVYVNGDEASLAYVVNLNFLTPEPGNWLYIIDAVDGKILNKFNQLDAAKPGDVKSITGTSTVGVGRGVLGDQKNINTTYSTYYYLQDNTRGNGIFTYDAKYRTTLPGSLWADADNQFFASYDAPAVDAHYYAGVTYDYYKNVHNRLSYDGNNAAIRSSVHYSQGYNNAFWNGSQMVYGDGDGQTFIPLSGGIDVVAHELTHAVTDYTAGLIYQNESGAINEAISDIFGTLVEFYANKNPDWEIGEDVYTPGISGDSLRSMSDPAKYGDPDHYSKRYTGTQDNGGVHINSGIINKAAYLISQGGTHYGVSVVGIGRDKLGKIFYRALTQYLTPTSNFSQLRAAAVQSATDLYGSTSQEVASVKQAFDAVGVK
How it was run: (§1)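 Freeze-dried thermolysin was dissolved just before each run in 20 mM buffer (HEPES, PIPES or sodium cacodylate, as in the line), 2 mM CaCl2 and 500 mM NaSCN, pH 7.5. ITC ran at 298 K with 10–15 injections, using either 250 μM protein with 3–3.5 mM ligand or 48 μM protein with 1 mM ligand. Ligand concentrations were corrected for qNMR purity. Each titration was run at least in duplicate.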

[2] = target: T1, Thermolysin (Bacillus thermoproteolyticus); assay: Binding affinity to Bacillus thermoproteolyticus thermolysin using cacodylate buffer by ITC; how it was run: as §1
[3] = target: T1, Thermolysin (Bacillus thermoproteolyticus); assay: Binding affinity to Bacillus thermoproteolyticus thermolysin using PIPES buffer by ITC; how it was run: as §1

Measured: Activity

CCC[C@H](NC(=O)[C@H](CC(C)C)NP(=O)(O)CNC(=O)OCc1ccccc1)C(=O)O
active: [1] | [2] | [3]

CCNC(=O)[C@H](CC(C)C)NP(=O)(O)CNC(=O)OCc1ccccc1
active: [1] | [2] | [3]

CC(C)C[C@H](NP(=O)(O)CNC(=O)OCc1ccccc1)C(=O)NCCCCN
active: [1] | [2] | [3]

CCCNC(=O)[C@H](CC(C)C)NP(=O)(O)CNC(=O)OCc1ccccc1
active: [1] | [2] | [3]

CC(C)C[C@H](NP(=O)(O)CNC(=O)OCc1ccccc1)C(=O)NCCN
active: [1] | [2] | [3]

CC(C)C[C@H](NP(=O)(O)CNC(=O)OCc1ccccc1)C(=O)NCN
active: [1] | [2] | [3]

CC(C)C[C@H](NP(=O)(O)CNC(=O)OCc1ccccc1)C(=O)NCCCN
active: [1] | [2] | [3]

CC(C)C[C@H](NP(=O)(O)CNC(=O)OCc1ccccc1)C(=O)N[C@@H](CCCCN)C(=O)O
active: [1] | [2] | [3]

CC(C)C[C@H](NP(=O)(O)CNC(=O)OCc1ccccc1)C(=O)N[C@@H](CCCN)C(=O)O
active: [1] | [2] | [3]

CC(C)C[C@H](NP(=O)(O)CNC(=O)OCc1ccccc1)C(=O)N[C@@H](CCN)C(=O)O
active: [1] | [2] | [3]

CC(C)C[C@H](NP(=O)(O)CNC(=O)OCc1ccccc1)C(=O)N[C@@H](CN)C(=O)O
active: [1] | [2] | [3]

CC[C@H](NC(=O)[C@H](CC(C)C)NP(=O)(O)CNC(=O)OCc1ccccc1)C(=O)O
active: [1] | [2] | [3]

Reference: ChEMBL document CHEMBL4014352, “Paying the Price of Desolvation in Solvent-Exposed Protein Pockets: Impact of Distal Solubilizing Groups on Affinity and Binding Thermodynamics in a Series of Thermolysin Inhibitors” (J Med Chem, 2017)
